Activity, IC50 and viability data for 1 molecule are collected here from ChEMBL document CHEMBL4610039, “Design, synthesis and apoptosis-related antiproliferative activities of chelidonine derivatives” (Bioorg Med Chem Lett, 2020).

Calls of active or inactive are those of the source. No cut-off for these calls is given here.

Test [1] has as its system K562. The test is described as follows: Induction of mitochondrial membrane potential loss in human K562 cells assessed as cell population with mitochondrial membrane potential collapse at 0.55 uM after 48 hrs by JC1 staining-based flow cytometry analysis (reference value: 7.04%). It is filed as functional. (In general: Flow cytometry measures light scatter and fluorescence of single cells or particles in a stream.)

For test [2], the system named is K562. The test is described as follows: Induction of mitochondrial membrane potential loss in human K562 cells assessed as cell population with mitochondrial membrane potential collapse at 1.10 uM after 48 hrs by JC1 staining-based flow cytometry analysis (reference value: 7.04%). The class given is functional.
For test [3], the system named is K562. Kind of test: Induction of mitochondrial membrane potential loss in human K562 cells assessed as cell population with mitochondrial membrane potential collapse at 2.20 uM after 48 hrs by JC1 staining-based flow cytometry analysis (reference value: 7.04%). It is filed as functional.
For a further test, the system named is HepG2. Kind of test: Antiproliferative activity against human HepG2 cells assessed as reduction in cell growth after 72 hrs by MTT assay. The note with it: HepG2, 72 h. The class given is functional, cell-based. The gist of the method:
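Human HepG2, MCF-7, HCT-116 and K562 tumour cells plus normal L-02 hepatocytes and PBMCs were exposed to compounds for 72 h and growth was read by MTT. 5-Fu served as positive control. IC50 is the concentration inhibiting 50% of cell growth, given as mean ± standard deviation of three independent experiments.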
(Tetrazolium dyes change colour on reduction, which living cells bring about.)

Test [4] deals with K562. The test is described as follows: Induction of apoptosis in human K562 cells assessed as viable cells at 2.20 uM after 48 hrs by annexin V-FITC/propidium iodide staining based flow cytometry (reference value: 96.26%). The class given is functional. The note with it: K562, 48 h, read-out: Activity.
For test [5], the system named is K562. The test is described as follows: Induction of apoptosis in human K562 cells assessed as early apoptotic cells at 1.10 uM after 48 hrs by annexin V-FITC/propidium iodide staining based flow cytometry (reference value: 2.23%). The class given is functional.
For test [6], the system named is K562. Kind of test: Induction of cell cycle arrest in human K562 cells assessed as accumulation at G2/M phase at 2.20 uM after 72 hrs by propidium iodide staining based flow cytometry (reference value: 8.19%). It is filed as functional. The gist of the method: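 For cell cycle, K562 cells were treated 72 h at 0, 0.55, 1.10 or 2.20 μM, with a solvent control. Cells were stained with PI and G1, S and G2/M fractions determined by flow cytometry.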

Test [7] deals with K562. Kind of test: Induction of apoptosis in human K562 cells assessed as necrotic cells at 1.10 uM after 48 hrs by annexin V-FITC/propidium iodide staining based flow cytometry (reference value: 0.78%). It is filed as functional.
For test [8], the system named is K562. Kind of test: Induction of mitochondrial membrane potential loss in human K562 cells assessed as cell population with intact mitochondrial membrane potential at 2.20 uM after 48 hrs by JC1 staining-based flow cytometry analysis (reference value: 92.94%). It is filed as functional.
In test [9] the test system is K562. The test is described as follows: Induction of apoptosis in human K562 cells assessed as viable cells at 0.55 uM after 48 hrs by annexin V-FITC/propidium iodide staining based flow cytometry (reference value: 96.26%). The class given is functional. The note with it: K562, 48 h, read-out: Activity.
Test [10] has as its system K562. Kind of test: Induction of apoptosis in human K562 cells assessed as reduction in catalase protein expression after 24 hrs by chemiluminescence based protein array analysis. The class given is functional, cell-based. The gist of the method: (§1)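 K562 cells were treated for 24 h, then proteins were extracted and run on a human apoptosis protein array. Chemiluminescent signals were detected with a digital imaging system.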

For test [11], the system named is K562. The test is described as follows: Induction of apoptosis in human K562 cells assessed as reduction in survivin level after 24 hrs by chemiluminescence based protein array analysis. It is filed as functional, cell-based. The gist of the method:
as §1

What is called IC50 is the point on the concentration scale where inhibition reaches its midpoint. For the molecule `CN1Cc2c(ccc3c2OCO3)[C@H]2[C@@H](OC(=O)CCCC(=O)OCC#CCOc3no[n+]([O-])c3S(=O)(=O)c3ccccc3)Cc3cc4c(cc3[C@H]21)OCO4`, the Activity in the test on K562 [1] is 19.29%; with K562 [2] it was 28.66%; with K562 [3], 51.15%; with K562 [5], 16.46%; in the test on K562 [6], 7.87%; in the test on K562 [7], 0.66%. Further, in the test with K562 [8], the Activity stood at 48.85%. The IC50 in the test on HepG2 is 3.91 µM. Moreover, the viability at 2.2 µM with K562 [4] was 45%. For the same molecule, the viability at 0.55 µM with K562 [9] worked out at 88.3%. The outcome in the test on K562 [10] and in the test with K562 [11] was Active.
